Here are results for 46 molecules from ChEMBL document CHEMBL4145474, “Discovery of novel piperonyl derivatives as diapophytoene desaturase inhibitors for the treatment of methicillin-, vancomycin- and linezolid-resistant Staphylococcus aureus infections” (Eur J Med Chem, 2018).

The test system of data set [1] is Staphylococcus aureus. As to the kind of experiment: Inhibition of pigmentation in wild type Staphylococcus aureus Newman after 48 hrs by spectrophotometric method. Type of data set: functional, organism-based. The method, boiled down: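 S. aureus Newman was grown in TSB 48 h at 37 °C with a concentration series of compound in DMSO, in duplicate. Controls were a DMSO vehicle and a nonpigmented CrtN mutant. Cells were washed twice in 0.01 M PBS and pigment extracted in methanol. A450 was measured and IC50 derived by curve fitting.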

Another data set relates to HepG2. As to the kind of experiment: Cytotoxicity against human HepG2 cells assessed as reduction in cell viability after 72 hrs by CCK-8 assay. The following applies: HepG2, 72 h. In kind it is functional. The procedure, abridged:
(§1)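 HepG2 or HEK-293T cells were seeded at 5000 per well and grown 24 h at 37 °C, 5% CO₂. Cells were then exposed to compound for 72 h; compound came from DMSO, diluted in medium to final DMSO <0.4%, with a DMSO-matched vehicle control. Viability was read by 10% CCK-8 for 1 h, absorbance 450 nm, in triplicate.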
For orientation: Formazan colour is commonly taken as a measure of viable cells.

The test system of another data set is HEK-293T. The experiment in a line: Cytotoxicity against HEK293T cells assessed as reduction in cell viability after 72 hrs by CCK-8 assay. In kind it is functional. The following applies: Homo sapiens. The procedure, abridged: as §1
A short description of data set [2]: Solubility of the compound in water by UV analysis. Type of data set: physicochemical.
The test system of data set [3] is Staphylococcus aureus. The experiment in a line: Antibacterial activity against wild type Staphylococcus aureus Newman infected in BALB/c mouse assessed as decrease in bacterial load in mouse liver at 0.4 mg, ip bid administered 4.5 days measured after 90 hrs relative to control. Type of data set: functional.
Data set [4] has as its system Staphylococcus aureus. The experiment in a line: Antibacterial activity against methicillin/linezolid-resistant Staphylococcus aureus NRS271 infected in BALB/c mouse assessed as decrease in bacterial survival in mouse liver at 0.4 mg, ip bid administered 4.5 days measured after 90 hrs. Type of data set: functional, organism-based. The procedure, abridged: (§2)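 6–8-week-old female BALB/c mice (SPF) dosed intraperitoneally twice daily over 4.5 d at 0.1 or 0.4 mg/bid. Pre-treatment started before infection; post-treatment started 6 h after infection. Vancomycin and linezolid controls given as pre-treatment at 0.4 mg/bid. Retro-orbital inoculation: Mu50 1.1 × 10⁹ CFU, NRS271 1.8 × 10⁸ CFU. Kidneys and livers homogenised in PBS/0.01% Triton X-100 and plated on TSA for CFU.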

Data set [5] concerns Staphylococcus aureus. As to the kind of experiment: Antibacterial activity against vancomycin-intermediate methicillin-resistant Staphylococcus aureus Mu50 infected in BALB/c mouse assessed as decrease in bacterial survival in mouse liver at 0.4 mg, ip bid administered 4.5 days measured after 90 hrs. In kind it is functional, organism-based. The method, boiled down:
as §2

Data set [6] has as its system Staphylococcus aureus. As to the kind of experiment: Antibacterial activity against wild type Staphylococcus aureus Newman assessed as bacterial survival at 1 uM after 24 hrs by H2O2 killing assay (reference value: 26.67%). Type of data set: functional.

The structures appear in SMILES notation. The source made the active and inactive calls. The rule behind the calls is not given here.

With `CN(C/C=C/c1ccco1)Cc1ccc2c(c1)OCO2`, the IC50 (in general, the midpoint of a concentration-inhibition curve) in the data set with Staphylococcus aureus [1] was over 1000 nM.

`Cc1cccc(/C=C/CN(C)Cc2ccc3c(c2)OCO3)c1` registered an IC50 in the data set with Staphylococcus aureus [1] of 372 nM.

With `CN(C/C=C/c1ccc(F)cc1)Cc1ccc2c(c1)OCO2`, half-maximal inhibition in the data set on Staphylococcus aureus [1] (IC50) was put at 58.4 nM.

For `Cc1ccccc1/C=C/CN(C)Cc1ccc2c(c1)OCO2`, the IC50 in the data set with Staphylococcus aureus [1] was over 1000 nM.

On to `CN(C/C=C/c1cccc2ccccc12)Cc1ccc2c(c1)OCO2`, for which the IC50 in the data set with Staphylococcus aureus [1] was over 1000 nM.

In the case of `CN(C/C=C/c1ccc(C(F)F)cc1)Cc1ccc2c(c1)OCO2.Cl`, the CC50 (usually the concentration giving 50% cytotoxicity) was 138000 nM in the data set with HepG2 and 68000 nM in the data set on HEK-293T. Moreover, in the data set with Staphylococcus aureus [1], the IC50 amounted to 4.1 nM. The concentration in solution in data set [2] (solubility) was 9.03 mg/mL.

In the case of `CN(C/C=C/c1ccc(C(F)(F)F)cc1)Cc1ccc2c(c1)OCO2.Cl`, the CC50 turned out to be 69200 nM with HepG2 and 133000 nM with HEK-293T. The molecule also came in with an IC50 with Staphylococcus aureus [1] of 3.5 nM. Besides, the concentration in solution in data set [2] (solubility) was 13.5 mg/mL.

In the data set with Staphylococcus aureus [1], `CN(C/C=C/c1ccc(Cl)cc1Cl)Cc1ccc2c(c1)OCO2` had an IC50 of 17.6 nM.

`CN(C/C=C/c1cccs1)Cc1ccc2c(c1)OCO2` yielded an IC50 in the data set with Staphylococcus aureus [1] of over 1000 nM.

In the data set on Staphylococcus aureus [1], `Cc1ccc(/C=C/CN(C)Cc2ccc3c(c2)OCO3)cc1` came in with an IC50 of 15.7 nM.

`CN(C/C=C/c1ccc(C#N)cc1)Cc1ccc2c(c1)OCO2` had an IC50 with Staphylococcus aureus [1] of 12.5 nM.

With `COc1ccccc1/C=C/CN(C)Cc1ccc2c(c1)OCO2`, the IC50 with Staphylococcus aureus [1] is over 1000 nM.

For the molecule `C[C@@H]1[C@H](O)[C@@H](C)/C=C/C=C/C=C/C=C/C=C/C=C/C=C/[C@H](O[C@@H]2O[C@H](C)[C@@H](O)[C@H](N)[C@@H]2O)C[C@@H]2O[C@](O)(C[C@@H](O)C[C@@H](O)[C@H](O)CC[C@@H](O)C[C@@H](O)CC(=O)O[C@H]1C)C[C@H](O)[C@H]2C(=O)O` [AMPHOTERICIN B], the CC50 in the data set on HepG2 amounted to 28600 nM; with HEK-293T, 36500 nM.

Turning to `CN(CC#Cc1ccc(C(F)(F)F)cc1F)Cc1ccc2c(c1)OCO2`, the IC50 in the data set on Staphylococcus aureus [1] turned out to be 17.9 nM.

`CN(C/C=C/c1cccc(Cl)c1)Cc1ccc2c(c1)OCO2` had an IC50 in the data set on Staphylococcus aureus [1] of 576 nM.

With `CN(C/C=C/c1ccc(Br)cc1)Cc1ccc2c(c1)OCO2.Cl`, the 50% cytotoxic concentration (CC50) is 104000 nM in the data set with HepG2 and 68300 nM in the data set with HEK-293T. The molecule also yielded an IC50 with Staphylococcus aureus [1] of 4.6 nM. In addition, in data set [2], the concentration in solution (solubility) came to 17.5 mg/mL.

As to `CN(CCCc1ccc(C(F)(F)F)cc1F)Cc1ccc2c(c1)OCO2`, in the data set with Staphylococcus aureus [1], the IC50 was over 1000 nM.

`CN(C/C=C/c1ccccc1C(F)(F)F)Cc1ccc2c(c1)OCO2` yielded a half-maximal inhibitory concentration (IC50) with Staphylococcus aureus [1] of 28.8 nM.

As for `COc1ccc(/C=C/CN(C)Cc2ccc3c(c2)OCO3)c(F)c1.Cl`, the results for the CC50 in the data set on HepG2 and in the data set with HEK-293T were 120000 nM and 76800 nM, respectively. For the same molecule, the IC50 with Staphylococcus aureus [1] came out at 3.8 nM. Also, in data set [2], the solubility (usually how much of the substance goes into solution per volume) was 19.2 mg/mL.

Take `CN[C@H](CC(C)C)C(=O)N[C@H]1C(=O)N[C@@H](CC(N)=O)C(=O)N[C@H]2C(=O)N[C@H]3C(=O)N[C@H](C(=O)N[C@H](C(=O)O)c4cc(O)cc(O)c4-c4cc3ccc4O)[C@H](O)c3ccc(c(Cl)c3)Oc3cc2cc(c3O[C@@H]2O[C@H](CO)[C@@H](O)[C@H](O)[C@H]2O[C@H]2C[C@](C)(N)[C@H](O)[C@H](C)O2)Oc2ccc(cc2Cl)[C@H]1O` [VANCOMYCIN]: the Activity with Staphylococcus aureus [3] is given as 2.13 deltalog10CFU.

As for `CN(C/C=C/c1cccc(F)c1)Cc1ccc2c(c1)OCO2`, the IC50 in the data set on Staphylococcus aureus [1] amounted to 412 nM.

In turn, `CN(C/C=C/c1ccc(C(C)(C)C)cc1)Cc1ccc2c(c1)OCO2` showed an IC50 in the data set with Staphylococcus aureus [1] of 5.2 nM.

`C/C(=C\c1ccc(C(F)(F)F)cc1F)CN(C)Cc1ccc2c(c1)OCO2` yielded an IC50 in the data set with Staphylococcus aureus [1] of over 1000 nM.

Consider `CN(C/C=C/c1ccc(C(F)(F)F)c(F)c1)Cc1ccc2c(c1)OCO2`, for which it took 57 nM to reach half-maximal inhibition in the data set on Staphylococcus aureus [1] (IC50).

With `CN(C/C=C/c1ccc(Cl)cc1)Cc1ccc2c(c1)OCO2.Cl`, the CC50 came out at 141000 nM in the data set with HepG2 and 83800 nM in the data set with HEK-293T. The molecule also displayed an IC50 in the data set with Staphylococcus aureus [1] of 4.2 nM. In data set [2], this molecule returned a solubility of 18.7 mg/mL.

Consider `CC(=O)NC[C@H]1CN(c2ccc(N3CCOCC3)c(F)c2)C(=O)O1` [LINEZOLID], for which the outcome in the data set on Staphylococcus aureus [4] and with Staphylococcus aureus [5] was Active. Also, the Activity in the data set on Staphylococcus aureus [3] came out at 1.41 deltalog10CFU.

Molecule `CN(C/C=C/C1CCCC1)Cc1ccc2c(c1)OCO2` returned an IC50 with Staphylococcus aureus [1] of over 1000 nM.

Molecule `CN(C/C=C/c1cccc(C(F)(F)F)c1)Cc1ccc2c(c1)OCO2` yielded an IC50 in the data set with Staphylococcus aureus [1] of 523 nM.

For the molecule `CC(C)N(C/C=C/c1ccc(C(F)(F)F)cc1F)Cc1ccc2c(c1)OCO2`, the IC50 with Staphylococcus aureus [1] was over 1000 nM.

With `CN(C/C=C/c1ccc2ccccc2c1)Cc1ccc2c(c1)OCO2.Cl`, the CC50 in the data set with HepG2 is 60500 nM; in the data set on HEK-293T, 48300 nM. The molecule also had an IC50 in the data set on Staphylococcus aureus [1] of 4 nM. The same molecule came in with a solubility in data set [2] of 4.56 mg/mL.

The molecule `COc1ccc(/C=C/CN(C)Cc2ccc3c(c2)OCO3)cc1F` registered an IC50 in the data set with Staphylococcus aureus [1] of 112 nM. This counts as sub-micromolar.

In the data set with Staphylococcus aureus [1], `CN(C/C=C/c1ccccc1)Cc1ccc2c(c1)OCO2` yielded an IC50 of over 1000 nM.

In the case of `COc1cccc(/C=C/CN(C)Cc2ccc3c(c2)OCO3)c1`, in the data set with Staphylococcus aureus [1], the half-inhibitory concentration (IC50) is over 1000 nM.

In the case of `CC(=O)N[C@@H](CS)C(=O)O` [ACETYLCYSTEINE], the survival at 1 µM with Staphylococcus aureus [6] came out at 57.3%.

Consider `CN(Cc1ccc2c(c1)OCO2)C[C@@H]1C[C@H]1c1ccc(C(F)(F)F)cc1F`, for which, in the data set on Staphylococcus aureus [1], the IC50 was over 1000 nM.

In turn, `Fc1cc(C(F)(F)F)ccc1/C=C/CNCc1ccc2c(c1)OCO2` yielded a half-maximal inhibitory concentration (IC50) with Staphylococcus aureus [1] of over 1000 nM.

`CN(C/C=C/c1ccc(-c2ccccc2)cc1)Cc1ccc2c(c1)OCO2.Cl`: the CC50 in the data set on HepG2 amounted to 53600 nM; in the data set with HEK-293T it was 59100 nM. Moreover, in the data set with Staphylococcus aureus [1], the IC50 came out at 3.9 nM. For the same molecule, the solubility in data set [2] turned out to be 5.02 mg/mL.

For `CN(C/C=C/c1ccccc1Cl)Cc1ccc2c(c1)OCO2`, the IC50 in the data set on Staphylococcus aureus [1] is over 1000 nM.

With `CCN(C/C=C/c1ccc(C(F)(F)F)cc1F)Cc1ccc2c(c1)OCO2`, the IC50 in the data set on Staphylococcus aureus [1] was over 1000 nM.

Consider `COc1ccc(/C=C/CN(C)Cc2ccc3c(c2)OCO3)cc1`, for which the half-maximal inhibitory concentration (IC50) in the data set with Staphylococcus aureus [1] was 9.1 nM.

In the case of `C/C=C/CN(C)Cc1ccc2c(c1)OCO2`, the IC50 with Staphylococcus aureus [1] was over 1000 nM.

With `CCOc1ccc(/C=C/CN(C)Cc2ccc3c(c2)OCO3)cc1.Cl`, the CC50 in the data set on HepG2 came out at 82600 nM; with HEK-293T it was 122000 nM. Further, 4.2 nM corresponded to half-maximal inhibition with Staphylococcus aureus [1] (IC50). The amount in solution in data set [2] (solubility) came to 24.2 mg/mL.

Take `CN(C/C=C/C1CCCCC1)Cc1ccc2c(c1)OCO2`: in the data set with Staphylococcus aureus [1], the IC50 was over 1000 nM.

Molecule `CN(C/C=C/c1ccccc1F)Cc1ccc2c(c1)OCO2` came in with an IC50 in the data set on Staphylococcus aureus [1] of 121 nM.

Molecule `COC(=O)c1ccc(/C=C/CN(C)Cc2ccc3c(c2)OCO3)cc1` had an IC50 in the data set with Staphylococcus aureus [1] of 7.9 nM.

`CN(C/C=C/c1ccc([N+](=O)[O-])cc1)Cc1ccc2c(c1)OCO2` displayed an IC50 in the data set on Staphylococcus aureus [1] of 82.6 nM. This IC50 is about 10-fold higher than that of the molecule before.
